# Measured values reported in ChEMBL document CHEMBL1153263, “3-Acrylamide-4-aryloxyindoles: synthesis, biological evaluation and metabolic stability of potent and selective EP3 receptor antagonists” (Bioorg Med Chem Lett, 2009).
# pEC50, pIC50: −log10 of the molar value.
# What was measured:
# [1] = molecular target: T1, Prostaglandin E2 receptor EP3 subtype (Homo sapiens, UniProt P43115); test: Displacement of [3H]PGE2 from human EP3 receptor at 20 uM in presence of normal buffer
# T1 sequence (P43115 whole entry): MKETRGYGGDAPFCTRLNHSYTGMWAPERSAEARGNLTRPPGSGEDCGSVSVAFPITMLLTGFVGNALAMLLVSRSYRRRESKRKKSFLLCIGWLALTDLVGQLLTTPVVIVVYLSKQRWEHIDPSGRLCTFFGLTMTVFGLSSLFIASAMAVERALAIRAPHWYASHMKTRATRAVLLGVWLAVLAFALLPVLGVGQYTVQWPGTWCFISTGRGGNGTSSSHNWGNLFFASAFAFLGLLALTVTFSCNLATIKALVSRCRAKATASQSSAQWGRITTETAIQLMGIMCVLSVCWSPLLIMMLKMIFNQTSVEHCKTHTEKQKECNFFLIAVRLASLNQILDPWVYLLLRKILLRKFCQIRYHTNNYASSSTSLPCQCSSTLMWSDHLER
# [2] = molecular target: T1, Prostaglandin E2 receptor EP3 subtype; test: Displacement of [3H]PGE2 from human EP3 receptor at 20 uM in presence of 10% human serum
# [3] = molecular target: T2, Prostaglandin E2 receptor EP3 subtype (Homo sapiens) (UniProt P43115); test: Ratio IC50 for human EP3 receptor in presence of human serum to IC50 for human EP3 in absence of human serum
# T2 sequence (whole entry): T1 sequence (P43115 whole entry)
# [4] = Metabolic stability in human liver microsome assessed as compound remaining at 5 uM after 30 mins; format: ADME; settings: liver microsomes, read-out: Stability
# Method in brief: (§1)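 Liver microsomes at 0.8 mg/mL protein incubated with compound at 5 µM. Percent parent remaining after 30 min measured by LC–MS/MS.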
# [5] = Metabolic stability in rat liver microsome assessed as compound remaining at 5 uM after 30 mins; format: ADME; settings: liver microsomes, read-out: Stability; method in brief: as §1
# [6] = Metabolic stability in dog liver microsome assessed as compound remaining at 5 uM after 30 mins; format: ADME, Canis lupus familiaris; settings: liver microsomes, read-out: Stability; method in brief: as §1
# [7] = Antiplatelet activity against rat platelet assessed as platelet aggregation; format: functional, cell-based
# [8] = Antiplatelet activity against human platelet assessed as platelet aggregation; format: functional, cell-based
# [9] = tested on: Mus musculus; test: Plasma concentration in NMRI mouse at 2 mg/kg, iv; format: ADME, organism-based; set-up: dose 2 mg/kg, route intravenous; settings: in vivo
# Method in brief: (§2)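 Mouse iv exposure screen. Plasma and brain concentrations sampled 15 min after dosing.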
# [10] = tested on: Brain; test: Brain concentration in NMRI mouse at 2 mg/kg, iv; format: ADME, organism-based; set-up: dose 2 mg/kg, route intravenous; settings: in vivo; method in brief: as §2
# [11] = molecular target: Prostaglandin E2 receptor EP2 subtype (Homo sapiens, UniProt P43116); test: Displacement of radioligand from EP2 receptor
# [12] = molecular target: Prostaglandin E2 receptor EP4 subtype (Homo sapiens, UniProt P35408); test: Displacement of radioligand from EP4 receptor
# [13] = molecular target: Prostacyclin receptor (Homo sapiens, UniProt P43119); test: Displacement of radioligand from IP receptor
# [14] = molecular target: Prostaglandin F2-alpha receptor (Homo sapiens, UniProt P43088); test: Displacement of radioligand from FP receptor
# [15] = molecular target: T3, Prostaglandin E2 receptor EP1 subtype (Homo sapiens, UniProt P34995); test: Displacement of radioligand from EP1 receptor
# T3 sequence (P34995 whole entry): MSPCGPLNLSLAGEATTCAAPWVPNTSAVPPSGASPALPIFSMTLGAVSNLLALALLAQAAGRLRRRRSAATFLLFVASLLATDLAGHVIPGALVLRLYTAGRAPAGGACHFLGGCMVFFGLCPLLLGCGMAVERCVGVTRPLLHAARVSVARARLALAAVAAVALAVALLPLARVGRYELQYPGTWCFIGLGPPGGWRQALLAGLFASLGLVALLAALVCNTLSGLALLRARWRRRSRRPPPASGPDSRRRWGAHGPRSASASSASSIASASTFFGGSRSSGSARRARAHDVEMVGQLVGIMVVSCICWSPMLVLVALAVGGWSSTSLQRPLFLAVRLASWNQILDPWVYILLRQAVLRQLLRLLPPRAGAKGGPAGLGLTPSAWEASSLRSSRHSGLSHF
# [16] = Metabolic stability in mouse liver microsome assessed as compound remaining at 5 uM after 30 mins; format: ADME; settings: liver microsomes, read-out: Stability; method in brief: as §1
# [17] = Metabolic stability in monkey liver microsome assessed as compound remaining at 5 uM after 30 mins; format: ADME, Macaca mulatta; settings: rhesus monkey, liver microsomes; read-out: Stability; method in brief: as §1
# [18] = molecular target: T1, Prostaglandin E2 receptor EP3 subtype; test: Antagonist activity at human EP3-2 receptor expressed in CHOK1 cells; format: functional, cell-based, CHO-K1
# Method in brief: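 Stably transfected CHO-K1 cells expressing hEP3II, plated at 10⁵ cells/well and cultured overnight at 37 °C, 5% CO2. Washed with PBS, pre-incubated 30 min at 37 °C in serum-free medium with 1 mM IBMX. Stimulated with PGE2 (5×10⁻⁹ M) plus forskolin (5×10⁻⁶ M) ± compound (10⁻⁴–10⁻¹³ M) for 10 min at 37 °C. cAMP measured by EIA; EC50 from sigmoid non-linear regression.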
# Sequence of Prostaglandin E2 receptor EP2 subtype (P43116 whole entry): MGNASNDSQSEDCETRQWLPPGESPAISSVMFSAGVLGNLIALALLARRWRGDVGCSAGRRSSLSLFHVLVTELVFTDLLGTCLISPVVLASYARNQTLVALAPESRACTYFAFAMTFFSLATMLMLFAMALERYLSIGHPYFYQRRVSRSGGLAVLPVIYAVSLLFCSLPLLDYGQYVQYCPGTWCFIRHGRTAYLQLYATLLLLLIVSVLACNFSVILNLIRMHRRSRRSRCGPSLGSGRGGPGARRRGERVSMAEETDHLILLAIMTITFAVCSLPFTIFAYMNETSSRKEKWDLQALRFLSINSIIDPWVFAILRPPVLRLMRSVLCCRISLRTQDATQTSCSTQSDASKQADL
# Sequence of Prostaglandin F2-alpha receptor (P43088 whole entry): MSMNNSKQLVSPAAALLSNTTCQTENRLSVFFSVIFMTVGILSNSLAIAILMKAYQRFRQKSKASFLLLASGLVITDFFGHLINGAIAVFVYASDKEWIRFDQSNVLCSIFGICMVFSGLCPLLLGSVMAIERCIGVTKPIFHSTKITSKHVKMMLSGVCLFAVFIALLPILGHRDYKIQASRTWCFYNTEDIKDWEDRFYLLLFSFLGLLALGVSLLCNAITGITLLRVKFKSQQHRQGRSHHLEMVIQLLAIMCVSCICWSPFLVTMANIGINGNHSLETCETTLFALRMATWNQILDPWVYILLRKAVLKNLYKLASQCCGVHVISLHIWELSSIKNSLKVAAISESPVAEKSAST
# Sequence of Prostaglandin E2 receptor EP4 subtype (P35408 whole entry): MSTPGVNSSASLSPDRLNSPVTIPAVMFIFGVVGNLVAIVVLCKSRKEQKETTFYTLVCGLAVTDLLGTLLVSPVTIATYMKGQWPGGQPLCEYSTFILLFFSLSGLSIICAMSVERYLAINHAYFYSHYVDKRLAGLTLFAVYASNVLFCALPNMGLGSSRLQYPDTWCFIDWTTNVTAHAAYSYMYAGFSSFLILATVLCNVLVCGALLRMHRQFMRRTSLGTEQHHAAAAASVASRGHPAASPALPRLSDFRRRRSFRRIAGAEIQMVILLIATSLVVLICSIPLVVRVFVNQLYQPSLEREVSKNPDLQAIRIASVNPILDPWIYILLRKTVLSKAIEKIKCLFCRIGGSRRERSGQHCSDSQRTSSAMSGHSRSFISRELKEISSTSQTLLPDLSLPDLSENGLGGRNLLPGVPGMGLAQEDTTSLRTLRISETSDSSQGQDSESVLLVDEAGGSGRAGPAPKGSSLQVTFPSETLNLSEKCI
# Sequence of Prostacyclin receptor (P43119 whole entry): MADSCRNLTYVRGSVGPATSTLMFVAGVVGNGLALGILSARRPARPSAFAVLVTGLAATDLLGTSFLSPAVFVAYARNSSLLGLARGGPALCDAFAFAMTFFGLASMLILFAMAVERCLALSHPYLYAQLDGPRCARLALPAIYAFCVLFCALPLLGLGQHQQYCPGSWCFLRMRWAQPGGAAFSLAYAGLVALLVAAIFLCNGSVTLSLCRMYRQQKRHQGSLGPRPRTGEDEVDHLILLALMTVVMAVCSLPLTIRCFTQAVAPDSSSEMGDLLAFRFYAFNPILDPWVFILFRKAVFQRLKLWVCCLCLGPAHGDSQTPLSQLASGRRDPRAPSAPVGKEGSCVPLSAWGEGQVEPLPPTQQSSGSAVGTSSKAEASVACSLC
pIC50 [1],pIC50 [2],Ratio IC50 [3],"remaining at 0.5 h, 5 µM [4]","remaining at 0.5 h, 5 µM [5]","remaining at 0.5 h, 5 µM [6]",pEC50 [7],pEC50 [8],Cp [9],Drug uptake [10],pIC50 [11],pIC50 [12],pIC50 [13],pIC50 [14],pIC50 [15],"remaining at 0.5 h, 5 µM [16]","remaining at 0.5 h, 5 µM [17]",pEC50 [18],SMILES
8.04,7.55,3.1,91.2%,32%,90.4%,7.94,8.09,1518 ng/mL,29.1 ng/mL,,,,,,,,,Cn1cc(/C=C/C(=O)NS(=O)(=O)c2cc(F)c(F)cc2F)c2c(Oc3ccc4ccccc4c3)cccc21
8.14,6.91,17.2,113%,40%,,,,,,< 5.00,< 5.00,< 5.00,5.50,< 5.00,,,,Cn1cc(/C=C/C(=O)NS(=O)(=O)c2ccc(F)c(F)c2)c2c(Oc3ccc(Cl)cc3F)cccc21
8.13,7.80,2.1,63.6%,24.6%,69.7%,7.89,,3420 ng/mL,55.7 ng/mL,4.90,4.90,5.73,5.44,5.85,62%,59%,,Cn1cc(/C=C/C(=O)NS(=O)(=O)c2ccc(F)c(F)c2)c2c(Oc3ccc4ccccc4c3)cccc21
7.93,7.63,2,74.7%,30.6%,104%,,,,,5.02,4.84,,5.71,5.41,69%,53.8%,7.58,Cn1cc(/C=C/C(=O)NS(=O)(=O)c2ccc(F)c(F)c2)c2c(Oc3ccc(Cl)cc3Cl)cccc21
